Assay results from ChEMBL document CHEMBL2424628, “Discovery of potent and selective nonsteroidal indazolyl amide glucocorticoid receptor agonists” (Bioorg Med Chem Lett, 2013).

Columns and labels:
[1] = target: T1, Glucocorticoid receptor (Homo sapiens) (UniProt P04150); test: Transactivation of glucocorticoid receptor ligand binding domain (unknown origin) transfected in human HeLa cells assessed as activation of NP-1 by GAL4 luciferase reporter gene assay relative to dexamethasone; assay type: cell-based
T1 sequence (whole entry): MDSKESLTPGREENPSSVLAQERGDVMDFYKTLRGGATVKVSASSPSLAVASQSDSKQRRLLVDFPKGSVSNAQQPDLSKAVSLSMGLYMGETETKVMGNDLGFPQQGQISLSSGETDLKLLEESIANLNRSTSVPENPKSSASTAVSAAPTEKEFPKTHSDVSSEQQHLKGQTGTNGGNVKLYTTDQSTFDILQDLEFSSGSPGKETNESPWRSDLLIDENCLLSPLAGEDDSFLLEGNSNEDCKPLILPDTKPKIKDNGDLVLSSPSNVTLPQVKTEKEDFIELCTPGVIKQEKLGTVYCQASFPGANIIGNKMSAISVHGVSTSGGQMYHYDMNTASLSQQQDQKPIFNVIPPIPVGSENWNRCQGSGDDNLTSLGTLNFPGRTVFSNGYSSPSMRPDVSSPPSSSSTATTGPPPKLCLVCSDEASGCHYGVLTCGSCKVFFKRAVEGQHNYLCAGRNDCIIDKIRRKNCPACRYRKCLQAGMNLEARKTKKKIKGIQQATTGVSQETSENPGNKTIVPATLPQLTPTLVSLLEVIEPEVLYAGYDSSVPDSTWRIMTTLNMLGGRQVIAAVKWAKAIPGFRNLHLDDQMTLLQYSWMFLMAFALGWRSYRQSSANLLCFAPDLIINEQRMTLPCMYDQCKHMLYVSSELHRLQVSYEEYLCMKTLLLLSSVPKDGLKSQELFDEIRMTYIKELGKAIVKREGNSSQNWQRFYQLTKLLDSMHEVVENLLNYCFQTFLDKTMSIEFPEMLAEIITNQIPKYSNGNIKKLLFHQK
In short: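 HeLa line (NP-1) stably transfected with a GR ligand binding domain chimera in a GAL4 luciferase reporter system, run in agonist mode. Direct GR-LBD activation read as increased luciferase activity. Means of two or more experiments in triplicate.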

[2] = target: T1, Glucocorticoid receptor (Homo sapiens); test: Agonist activity at glucocorticoid receptor in human A549 cells assessed as inhibition of IL-1beta-induced NF-kappaB dependent E-selectin activation by luciferase reporter gene assay relative to dexamethasone; assay type: cell-based

- Efficacy [1]: 106%
- Efficacy [2]: 86%
Structure (SMILES): CC(C)(C(=O)Nc1nncs1)[C@@H](c1ccccc1)c1ccc2c(cnn2-c2ccc(F)cc2)c1
